Experimental data reported in ChEMBL document CHEMBL5335826, “Biochemical and Structural Studies of the Carminomycin 4-O-Methyltransferase DnrK” (J Nat Prod, 2024).
Calls of active or inactive are those of the source. The calls are words filed in the database; no cut-off is given here.

What follows are molecules tested on Ambystoma mexicanum (assay: Inhibition of Ambystoma mexicanum tail regeneration at 10 uM).
Format: functional
Outline: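 Stage 42 Ambystoma mexicanum embryos were manually hatched and anesthetized with benzocaine, then given 2 mm tail amputations. They were reared at 18–19 °C in artificial pond water containing test agent in DMSO (0.1% final DMSO), with solutions changed at 3 and 5 dpa. Regeneration was imaged at 0, 3, 5 and 7 dpa, ending at 7 dpa. DMSO vehicle was the negative control and geldanamycin the positive control.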

Row | SMILES | tail regeneration inhibition (active/not active)
1 | COc1cccc2c1C(=O)c1c(cc3c(c1O)[C@@H](O[C@@H]1O[C@@H](C)[C@H](O)[C@@H](O)[C@H]1OC)[C@H](OC)[C@](C)(O)C3=O)C2=O | inactive
2 | CO[C@H]1[C@H](O[C@@H]2c3c(cc4c(c3O)C(=O)c3c(O)cccc3C4=O)C(=O)[C@@](C)(O)[C@H]2OC)O[C@@H](C)[C@H](O)[C@H]1O | inactive
3 | CC(=O)[C@]1(O)Cc2c(O)c3c(c(O)c2[C@@H](O[C@H]2C[C@H](N)[C@H](O)[C@H](C)O2)C1)C(=O)c1c(O)cccc1C3=O | inactive
4 | COc1cc(O)c2c(c1)C(=O)c1cc3c(c(O)c1C2=O)[C@@H](O[C@@H]1O[C@@H](C)[C@H](OC)[C@@H](O)[C@H]1OC)[C@H](OC)[C@](C)(O)C3=O | Active
5 | COc1cccc2c1C(=O)c1c(O)c3c(c(O)c1C2=O)C[C@@](O)(C(C)=O)C[C@@H]3O[C@H]1C[C@H](N)[C@H](O)[C@H](C)O1 | inactive
